# This is a sample that favours compounds with a hit; in the whole collection about 4.7% have one here.
# GAA850 FXN act – activators of GAA850 frataxin (FXN) promoter; activation, % at 6 µM; actives 0.56% (n = 360,000); HEK293 lucGAA850 FXN promoter luciferase reporter, 24 h; percent of 10 µM SAHA response;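 active = activation above the average of all compounds screened plus 3 SD, cutoff fixed separately per campaign, cut at about 7.5% in these data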;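 note: 0% = DMSO wells and 100% = 10 µM SAHA wells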
# MC4R antag cAMP – antagonists of human melanocortin 4 receptor (MC4R); P32245; MC4R-expressing cells, MTII-stimulated cAMP, LANCE TR-FRET; inhibition, % at 6.5 µM; AID 540295; actives 0.48% (n = 360,000);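 active = inhibition above its plate's cutoff, the mean of tested wells on that plate plus 3 SD, cut at about 29% in these data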;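 note: 0% = Melanotan II alone and 100% = Melanotan II plus saturating MCL0020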
#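 system = U2OS cells with stable human MC4R expression | also added = Melanotan II challenge after compound preincubation | dosing = one concentration, 6.5 µM nominal | incubation = compound 30 min, challenge 1 h, detection 1 h | measured by = TR-FRET with Eu-cAMP and labeled anti-cAMP, 671 nm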
# MC4R ag barr – human MC4R agonism via beta-arrestin; U2OS MC4R beta-arrestin complementation, luminescence; percent of melanotan II response, DMSO zero; actives 0.98% (n = 360,000); activation, % at 8.9 µM; P32245;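 active = activation above a per-plate cutoff, the mean activation of sample wells on that plate plus 3 SD, cut at about 8% in these data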
# HTR2A ag – mouse HTR2A agonism via beta-arrestin recruitment | CHO-K1 mHTR2A beta-arrestin complementation, luminescence; percent of 30 µM serotonin response | actives 0.66% (n = 360,000) | P35363 | activation, % at 7.6 µM;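 active = activation above a run cutoff, the mean activation of all tested compounds plus 3 SD, cut at about 14% in these data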;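 note: 0% = plate median of compound wells and 100% = 30 µM serotonin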
# Target sequence (P35363 whole entry, looked up): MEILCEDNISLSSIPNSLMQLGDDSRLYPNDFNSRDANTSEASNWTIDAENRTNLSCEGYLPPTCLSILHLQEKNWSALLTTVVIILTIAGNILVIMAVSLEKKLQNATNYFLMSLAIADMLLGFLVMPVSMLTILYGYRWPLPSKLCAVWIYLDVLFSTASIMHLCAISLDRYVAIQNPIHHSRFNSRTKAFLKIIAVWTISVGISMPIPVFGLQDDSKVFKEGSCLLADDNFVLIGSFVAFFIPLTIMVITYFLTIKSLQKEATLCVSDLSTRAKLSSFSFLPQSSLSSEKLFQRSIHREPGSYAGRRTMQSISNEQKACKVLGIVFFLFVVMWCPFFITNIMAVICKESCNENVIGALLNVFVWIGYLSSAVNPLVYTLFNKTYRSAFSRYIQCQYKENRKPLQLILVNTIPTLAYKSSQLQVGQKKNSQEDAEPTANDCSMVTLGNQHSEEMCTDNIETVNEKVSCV
# AHR act – human AHR activation; P35869; AHR-responsive luciferase reporter cells, luminescence; activation, % at 5 µM; actives 2.5% (n = 320,000); in the data active = activation above about 47%;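 note: 0% = vehicle wells and 100% = reference agonist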
# * hit, by the source's call; . = not tested or not shown.
SMILES,GAA850 FXN act,MC4R antag cAMP,MC4R ag barr,HTR2A ag,AHR act
Cc1onc(-c2ccccc2Cl)c1C(=O)NCc1nnnn1-c1ccc(F)cc1,-1,0,-3,-1,4
O=C(N/N=C/c1ccc(O)cc1)c1cc(-c2ccc3c(c2)OCO3)n[nH]1,0,-1,0,-3,76*
CCn1c(SCC(=O)Nc2cc(C)on2)nc2c1c(=O)n(C)c(=O)n2C,-1,-4,0,1,5
COc1ccccc1NC(=O)Nc1nc(C(N)CC(C)C)cs1 (stereo not given),-1,2,0,-1,.
O=C(N/N=C/c1ccc(Br)o1)c1cccnc1,0,16,1,0,15
O=C(NC1CCCC1)c1cc(-c2cccc(Cl)c2)on1,3,-12,1,-4,-9
Cc1cccc(C)c1N1CCN(C(c2cc3ccccc3o2)c2nnnn2C(C)(C)C)CC1 (stereo not given),.,.,.,8,.
Cc1cc2[nH]c3c4ccccc4nc(C)c3c2cc1C,-1,15,24*,1,.
O=[N+]([O-])c1ccc2c(c1)-c1ccccc1C2=NO,-3,-7,0,-1,.
CCc1ccc(Nc2n[n+](-c3ccccc3)c(-c3ccc(OCc4ccccc4)cc3)s2)cc1,-3,10,1,-2,20
CCCOc1ccc(NC(=O)CC2Nc3ccccc3NC2=O)cc1 (stereo not given),0,1,-4,-3,13
COc1cc(C2(C)SCCCS2)cc(OC)c1OC,.,.,.,-5,.
Cc1ccc(NC(=O)c2sc(N)nc2C)cc1,4,-4,-3,9,61*
Nc1nc(OCC2CCCCC2)c2[nH]cnc2n1,1,10,0,2,56*
CC(=O)c1c(C)[nH]c(C(=O)Nc2ccc(Cl)c(S(=O)(=O)N3CCOCC3)c2)c1C,-1,2,2,3,49*
Nc1cccc2cccc([N+](=O)[O-])c12,5,-3,-1,0,.
N#CC1=C(N)N2C(=C(C#N)C1c1ccccc1)Sc1ccccc12 (stereo not given),.,.,.,.,88*
COc1ccccc1NC(=O)CSc1nc2n[nH]c(C)c2c(=N)n1-c1ccccc1Cl,-4,2,3,-1,75*
N/C(=N\OC(=O)c1ccccc1Cl)c1ccccc1,0,0,0,-3,54*
CCC(=O)Nc1ccc(NC(=O)CSc2nc3cc4c(cc3cc2C)CCC4)cc1,3,1,9.4*,1,1
COc1cc(Cl)ccc1OCc1cc(C(=O)NCCCN2CCCC2=O)no1,0,2,-3,2,28
O=C(O)C[C@H]1c2cc(F)ccc2S(=O)(=O)N1C1CCN(Cc2ccccc2)CC1,1,4,-1,0,1
COc1cc(C2Nc3cc(C)c(C)cc3NC3=C2C(=O)CC(C)(C)C3)ccc1OC(C)=O (stereo not given),-1,10,-1,-1,61*
O=C(c1ccoc1)N1CCN(c2cc(-c3ccncc3)nc3cc(-c4cccc(Cl)c4)nn23)CC1,-2,14,8.8*,3,.
Cc1ccccc1NC(=O)c1ccc(Cl)c(NC(=O)c2ccncc2)c1,-1,6,-2,0,48*
SMILES,GAA850 FXN act,MC4R antag cAMP,MC4R ag barr,HTR2A ag,AHR act
O=C1NC(c2cccc(OCc3ccccc3)c2)Nc2ccccc21 (stereo not given),-2,-6,-1,1,.
CNc1ncnc2c1ncn2[C@H]1CN(Cc2ccc3c(c2)OCO3)C[C@@H](CO)O1,0,12,1,-2,.
O=C(N/N=C/c1ccccc1)c1cc(-c2ccc3c(c2)OCO3)n[nH]1,5,-3,-3,-4,88*
COc1ccc(OC)c(/C=N/NC(=O)Cc2nc3ccccc3[nH]2)c1,3,-3,3,4,57*
COc1cccc(-c2cc3c(c4c2ccn4C)C2CCC3C2)c1 (stereo not given),.,.,.,0,.
COc1cc(/C=N\NC(=O)c2ccc(-c3ccccc3)cc2)ccc1OCC(N)=O,1,3,26*,-3,.
CC(C)CN(C(=O)CN1CCc2ccccc21)c1c(N)n(CC(C)C)c(=O)[nH]c1=O,1,7,-2,-2,11
O=c1c2ccccc2nc2c3ccccc3c(NCCN3CCOCC3)nn12,.,.,.,.,13
Clc1ccccc1-c1nnc2sc(-c3cccs3)nn12,2,-22,-1,-3,71*
Oc1ccc(-c2cn3c(n2)SCC3)cc1,0,-4,-2,-4,65*
CC(C)(C)c1ccc(OCC(O)CN2CCN(c3ccccn3)CC2)cc1 (stereo not given),0,1,2,6,-3
c1ccc2sc(Nc3nc4cc5c(cc4s3)OCO5)nc2c1,5,16,2,-2,137*
CCS(=O)(=O)N1Cc2ccccc2CC1C(=O)Nc1ccccc1OC (stereo not given),3,2,-1,2,11
Cn1c(-c2ccsc2)c(-c2cccs2)c2cc(Br)ccc21,-1,2,0,-3,63*
O=C(Nc1cccc(F)c1)c1ccc(S(=O)(=O)NCC2CCCO2)cc1 (stereo not given),-4,8,-1,-5,0
O=C1c2ccccc2N[C@@H]2C=CC[C@@H]2N1O,-3,-6,0,4,.
N#Cc1c(Nc2ccccc2)sc(C(=O)C2CC2)c1N,4,0,-2,2,49*
CC(C)(C)c1cc(C(=O)N/N=C/c2ccc(-c3ccccc3[N+](=O)[O-])o2)n[nH]1,2,11,-4,-6,50*
O=C(CSc1ccc(Cl)cc1)Nc1ccccc1N1CCN(C(=O)c2ccc(Cl)cc2)CC1,-6,1,-1,4,1
O=C(N/N=C/c1ccccn1)c1ccc([N+](=O)[O-])cc1,-1,3,0,-3,6
CCOC(=O)[C@]12CCCC=C1N(CCC1=CCCCC1)C(=O)[C@H](CC(=O)N1CCC(c3ccccc3)CC1)C2,.,.,.,-4,.
Cc1cccc(C)c1NC(=O)CSc1nnc(C2CCCCC2)o1,1,0,0,2,2
CCCC(=O)Nc1ccc2c(c1)c1ccccc1n2CC,0,-1,-2,5,69*
O=C(N/N=C/c1ccco1)c1cccc(NC(=O)c2cccc(Cl)c2)c1,1,-2,3,-5,55*
CCOc1ccccc1Nc1nc(-c2cccnc2)cs1,2,-2,-1,-5,.
CC(C)(C)Cc1c(-c2ccc(F)cc2)nc2ccc(Br)cn12,0,21,7,-1,.
O=C(Nc1ccccc1F)c1nc[nH]c1C(=O)NCc1ccccc1,0,-1,2,-2,.

# Compound activity: PubChem BioAssay, The Scripps Research Institute Molecular Screening Center
